Compound activity: PubChem, The Scripps Research Institute Molecular Screening Center
Compounds with a hit are over-represented: about 1.8% of the library has one in this group of screens.
TLR9-MyD88 block: blocks human TLR9 binding to MyD88. Q9NR96+Q99836. CHO BLA complementation TLR9-MyD88, CCF4 FRET ratio. inhibition, % at 4.98 µM. actives 0.21% (n = 340,000);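 active = inhibition above the mean over all tested compounds plus 3 SD, cut at about 21% in these data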;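 also: 0% = DMSO only wells and 100% = clavulanate BLA inhibitor control wells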
NOD2 RIPK2 PPI: blocks binding of human NOD2 to RIPK2; CHO BLA complementation NOD2-RIPK2, CCF4 ratio; AID 624267; O43353; inhibition, % at 4.98 µM; actives 0.38% (n = 360,000); in the data active = inhibition above about 21%;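 also: 0% = vehicle only and 100% = reference blocker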
TLR4 MyD88 comp: inhibitors of human TLR4-MyD88 binding; HeLa CL3-4 TLR4/MyD88 BLA complementation, FRET ratio; O00206+Q99836; inhibition, % at 8.4 µM; actives 0.18% (n = 200,000); in the data active = inhibition above about 25%;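 also: 0% = vehicle and 100% = reference inhibitor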
MC4R barr agon: activates human MC4R beta-arrestin recruitment; U2OS MC4R beta-arrestin complementation, luminescence; percent of melanotan II response, DMSO zero; actives 0.98% (n = 360,000); activation, % at 8.9 µM;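 active = activation above a per-plate cutoff, the mean activation of sample wells on that plate plus 3 SD, cut at about 8% in these data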
MC4R antag cAMP: human MC4R antagonism in cAMP assay | P32245 | inhibition, % at 6.5 µM | MC4R-expressing cells, MTII-stimulated cAMP, LANCE TR-FRET | actives 0.48% (n = 360,000);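 active = inhibition above its plate's cutoff, the mean of tested wells on that plate plus 3 SD, cut at about 29% in these data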;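 also: 0% = Melanotan II alone and 100% = Melanotan II plus saturating MCL0020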
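system = U2OS cells with stable human MC4R expression | also added = Melanotan II challenge after compound preincubation | dosing = one concentration, 6.5 µM nominal | incubation = compound 30 min, challenge 1 h, detection 1 h | measured by = TR-FRET with Eu-cAMP and labeled anti-cAMP, 671 nm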
MC4R barr conf: human MC4R beta-arrestin agonism confirmation; shares compounds with MC4R barr agon; U2OS MC4R beta-arrestin recruitment, luminescence; scaled DMSO 0%, Melanotan II 100%; activation, % at 8.9 µM; actives 31% (n = 2,400); AID 602192;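 active = mean activation across replicates above the hit cutoff set in the earlier primary screen, cut at about 8% in these data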
MOR DOR agonist: counter-screen for MC4R agonists: agonists of mu-delta opioid heterodimer | shares compounds with MC4R barr agon | U2OS PathHunter beta-arrestin, beta-gal luminescence; percent of deltorphin B response, DMSO zero | activation, % at 9.2 µM | actives 5.8% (n = 2,400);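 active = mean activation across replicates exceeds the hit threshold derived in the earlier primary screen, cut at about 18% in these data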;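 also: 100% = deltorphin B at 0.9 µM final and 0% = DMSO alone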
Target sequence (P35372 whole entry, looked up): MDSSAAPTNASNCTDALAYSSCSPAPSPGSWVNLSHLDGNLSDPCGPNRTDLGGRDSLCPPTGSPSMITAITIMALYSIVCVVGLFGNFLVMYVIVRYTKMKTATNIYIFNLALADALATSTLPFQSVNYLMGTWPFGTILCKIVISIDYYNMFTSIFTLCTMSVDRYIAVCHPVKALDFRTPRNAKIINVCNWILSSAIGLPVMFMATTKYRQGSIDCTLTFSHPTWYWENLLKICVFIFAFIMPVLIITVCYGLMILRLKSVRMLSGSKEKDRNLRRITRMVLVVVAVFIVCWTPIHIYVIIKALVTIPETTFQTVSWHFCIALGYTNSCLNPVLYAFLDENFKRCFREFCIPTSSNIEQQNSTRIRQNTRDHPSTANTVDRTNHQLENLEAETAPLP
Target sequence (P41143 whole entry, looked up): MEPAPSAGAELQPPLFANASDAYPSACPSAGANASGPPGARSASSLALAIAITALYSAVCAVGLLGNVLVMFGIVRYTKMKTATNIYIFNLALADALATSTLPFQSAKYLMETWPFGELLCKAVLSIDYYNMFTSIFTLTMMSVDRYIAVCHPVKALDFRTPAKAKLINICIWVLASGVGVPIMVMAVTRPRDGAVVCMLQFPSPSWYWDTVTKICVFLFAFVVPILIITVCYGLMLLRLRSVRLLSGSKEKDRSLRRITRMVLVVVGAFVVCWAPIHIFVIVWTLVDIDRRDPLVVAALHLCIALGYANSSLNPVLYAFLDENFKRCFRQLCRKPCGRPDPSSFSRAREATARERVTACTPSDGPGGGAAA
Numbers without * were called inactive; . = not tested or not shown.

SMILES	TLR9-MyD88 block	NOD2 RIPK2 PPI	TLR4 MyD88 comp	MC4R barr agon	MC4R antag cAMP	MC4R barr conf	MOR DOR agonist
CCOc1ccc(/C=N/OCC(=O)Nc2ccc(OCc3ccccc3)cc2)cc1OC	-7	-28	-2	13*	12	8.2*	2
Cc1cccc(OCC(=O)NCC(=O)N/N=C/c2ccccc2)c1	1	0	.	0	-5	.	.
COC(=O)c1ccc(C(=O)OC)c(NC(=O)CN2CCN(c3ccccc3)CC2)c1	-11	-4	4	15*	-3	14*	14
CC(C)(C)c1ccc(C(=O)NC(=O)COC(=O)c2ccco2)cc1	-5	-8	.	13*	-7	1	7
Cc1cc(C)cc(NC(=S)N2CCN(c3ncc(C(F)(F)F)cc3Cl)CC2)c1	-4	-10	.	17*	3	4	3
C[C@H](CO)N1C[C@H](C)[C@H](CN(C)C(=O)NC2CCCCC2)Oc2cc(-c3cccnc3)ccc2S1(=O)=O	-5	-3	.	-1	1	.	.
CC(=O)Nc1cc(-c2cccc(NS(C)(=O)=O)c2)cn2c(-c3ccccc3)cnc12	.	6	.	12*	5	20*	4
COc1ccc(/C(C)=N/NC(=O)c2ccc(CSc3nncn3C)cc2)cc1	4	-10	-10	-1	5	.	.
Cc1c(C(=O)Nc2cccc([N+](=O)[O-])c2)csc1-c1ccccc1	2	2	-3	14*	3	2	10
Cc1ccccc1C(=O)O/N=C(\N)Cc1cccs1	-8	-9	.	-3	0	.	.
Cc1nn(C)cc1/C=N/NC(=O)Cn1nnc(N)n1	4	2	.	2	0	.	.
CC(=O)Oc1ccc2c(=O)oc(-c3ccccc3)nc2c1	-1	0	.	0	15	.	.
Cc1ccc(C(=O)Nc2sc3c(c2C#N)CCCCC3)cc1C	-4	2	-5	0	6	.	.
Cc1nc2ccccc2n1S(=O)(=O)N(C)C	-4	6	-14	-5	5	.	.
COc1ccc(/C=C/C(=O)N2CCN(c3ccccn3)CC2)cc1OC	2	-3	.	-1	-2	.	.
O=C(CCN1C(=O)/C(=C/C=C/c2ccccc2)SC1=S)Nc1ccccn1	0	-4	3	34*	14	22*	12
CC(=O)N1CCN(c2ccc(NC(=O)c3ccc(F)cc3)cc2)CC1	10	5	.	0	-1	.	.
O=C(O)CN1C(=O)/C(=C\c2cc(Br)ccc2OCc2ccc(Cl)cc2Cl)SC1=S	-3	-1	.	11*	11	8	1
O=C(CNC(=S)NC(=O)c1ccc(Cl)cc1)c1ccccc1	3	-6	-5	12*	-1	2	3
CCCCn1c(N)c(N(CC(C)C)C(=O)c2c(-c3ccccc3)noc2C)c(=O)[nH]c1=O	-7	3	.	-1	8	.	.
CCC(Sc1nnc(-c2ccco2)n1C)C(=O)Nc1nnc(C)s1 (centres undefined)	1	-11	.	-2	11	.	.
O=C(O)c1ccc(/C=C/c2ccc3cccc(O)c3n2)cc1	-7	-10	-11	0	4	.	.
CCOC(=O)C1=C(CC)Nc2ccccc2N=C1NC(=O)c1oc2ccccc2c1C	-14	-5	-4	0	0	.	.
COC(=O)c1sccc1NC(=S)Nc1cccc(F)c1	12	-5	.	0	12	.	.
CCCCCCCCN1C(=O)[C@H](CC(=O)NCCCCc2ccccc2)C[C@@]2(C(=O)OC)CC(C)(C)CC=C12	.	-3	.	.	.	.	.
SMILES	TLR9-MyD88 block	NOD2 RIPK2 PPI	TLR4 MyD88 comp	MC4R barr agon	MC4R antag cAMP	MC4R barr conf	MOR DOR agonist
CCSc1nnc(NC(=O)C2CC2c2ccccc2)s1 (centres undefined)	-5	5	11	15*	-5	6	7
O=C(CSc1nc(-c2ccccc2)cs1)Nc1nccs1	-1	5	4	19*	-5	0	9
CCSc1ccc(-c2nn(-c3ccccc3)cc2/C=C(/C#N)C(=O)NCCCOC)cc1	-4	-3	12	22*	-19	40*	19*
Cc1cc(S(=O)(=O)N2CCC3(CC2)OCCN3S(=O)(=O)c2cccs2)ccc1F	5	2	.	-3	4	.	.
COc1ccc(C(=O)c2coc3c2C(=O)C(=O)c2ccccc2-3)cc1	3	-1	.	17*	-3	4	6
CN(C)CCCN(C(=O)c1cc(-c2cccs2)nc2ccccc12)c1nc2c(F)cccc2s1	-10	10	.	0	4	.	.
COc1ccc(-n2c(SCC(=O)NCC3CCCO3)nc3n[nH]c(C)c3c2=N)cc1 (centres undefined)	1	-4	-8	0	4	.	.
CC1(C(=O)Nc2cccc3ccccc23)CCN1C(=O)C1(c2ccccc2)CCCC1 (centres undefined)	.	-6	.	-1	12	.	.
O=c1[nH]c(=S)[nH]c2c1C(c1ccc(F)cc1)OC(CCC(F)(F)F)C2 (centres undefined)	.	-5	.	.	.	.	.
CC(C)CNc1ncnc2[nH]ncc12	9	-24	.	-1	14	.	.
COCCNc1nnc(SC(C)C(=O)Nc2ccc(-c3nc4ccc(C)cc4s3)cc2)s1 (centres undefined)	-4	-2	-7	15*	12	7	5
COc1ccc(NC(=O)c2cc(Br)ccc2Cl)c([N+](=O)[O-])c1	-2	1	-6	11*	-1	4	4
COc1ccccc1NC(=O)Nc1cc(F)ccc1F	-4	-13	-6	-1	3	.	.
O=C(NCc1ccccc1)N1CCN(c2ccc(Cl)c(Cl)c2)CC1	6	-7	-7	22*	2	1	5
Cc1ccc(NC(=O)CSc2ccccc2NC(=O)c2ccccc2)cc1Cl	16	3	0	13*	12	8	24*
CN(C)CCCN(C(=O)COc1ccc(Cl)cc1)c1nc2ccc(F)cc2s1	6	7	4	1	6	.	.
O=C(Nc1cc([N+](=O)[O-])ccc1O)c1cccc(C(=O)Nc2cc([N+](=O)[O-])ccc2O)c1	-2	4	.	0	13	.	.
CC1CC(C)CN(C(=S)Nc2ccc(SC(F)F)cc2)C1 (centres undefined)	-5	4	-10	24*	12	5	11
Oc1ccc(Nc2ncnc3scc(-c4ccccc4)c23)cc1	6	0	10	12*	4	8	6
Cc1ccc(Sc2nnc(-c3ccccc3)cc2C#N)cc1	2	-6	4	13*	4	3	6
